{
  "source": "ChEMBL document CHEMBL4725355",
  "about": "“Design, Synthesis, and Preclinical Evaluation of 3-Methyl-6-(5-thiophenyl)-1,3-dihydro-imidazo[4,5-b]pyridin-2-ones as Selective GluN2B Negative Allosteric Modulators for the Treatment of Mood Disorders” (J Med Chem, 2020)",
  "key": {"Cytochrome P450 2C9": {"target": "Cytochrome P450 2C9 (Homo sapiens, UniProt P11712)", "sequence (P11712 whole entry, canonical isoform)": "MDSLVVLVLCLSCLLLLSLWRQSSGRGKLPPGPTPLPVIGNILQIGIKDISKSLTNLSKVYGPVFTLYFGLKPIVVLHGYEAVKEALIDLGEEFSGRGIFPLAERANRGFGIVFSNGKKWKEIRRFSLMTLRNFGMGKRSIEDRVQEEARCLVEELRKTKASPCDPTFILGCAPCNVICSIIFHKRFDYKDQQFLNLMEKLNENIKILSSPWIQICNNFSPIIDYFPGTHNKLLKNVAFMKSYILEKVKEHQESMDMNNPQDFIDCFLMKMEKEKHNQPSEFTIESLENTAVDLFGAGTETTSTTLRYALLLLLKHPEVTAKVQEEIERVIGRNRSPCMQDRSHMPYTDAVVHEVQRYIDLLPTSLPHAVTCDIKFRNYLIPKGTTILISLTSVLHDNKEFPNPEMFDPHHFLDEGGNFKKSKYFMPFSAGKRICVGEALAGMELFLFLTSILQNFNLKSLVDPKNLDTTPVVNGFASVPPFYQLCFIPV", "assay": "Inhibition of CYP2C9 in human liver microsomes using tolbutamide as substrate measured after 15 mins by LC-MS/MS analysis", "type": "ADME", "outline": "(§1)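 Human liver microsomes incubated with isoform-specific probe substrates and the test compound at concentrations up to 20 µM. IC50 derived from inhibition of metabolite formation; mean of two independent experiments, with known specific inhibitors as positive controls.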"}, "[1]": {"assay": "Clearance in mouse at 0.5 mg/kg, iv by LC-MS/MS analysis", "type": "ADME, organism-based", "details": "in vivo"}, "[2]": {"assay": "(§2) Ratio of Cmax in Sprague-Dawley rat at 125 mg/kg, po administered via gavage after 24 hrs using HPMC formulation by LC-MS/MS analysis to EC70 for ex vivo receptor occupancy at GluN2B in po dosed Sprague-Dawley rat assessed as 3-[3H] 1-(azetidin-1-yl)-2-[6-(4-fluoro-3-methyl-phenyl)pyrrolo[3,2-b]pyridin-1-yl]-ethanone labelling", "type": "ADME, organism-based"}, "[3]": {"assay": "Tmax in Sprague-Dawley rat at 500 mg/kg, po administered via gavage after 24 hrs using HPMC formulation by LC-MS/MS analysis", "type": "ADME, organism-based", "details": "in vivo", "outline": "(§3)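 Single oral gavage of a 5% HPMC suspension at 125, 250, 500 or 1000 mg/kg to male Sprague Dawley rats, 3 per group. Plasma was sampled at 6 time points from 0.5 to 24 h.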"}, "[4]": {"assay": "Tmax in mouse at 2.5 mg/kg, po by LC-MS/MS analysis", "type": "ADME, organism-based", "details": "in vivo"}, "[5]": {"assay": "Negative allosteric modulation of human GluN1a/GluN2C receptor expressed in CHO cells assessed as inhibition of glutamate and glycine-induced calcium flux preincubated for 5 mins followed by glutamate and glycine addition and measured after 5 mins by calcium 5 dye based FLIPR assay", "type": "cell-based", "outline": "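Tet-On CHO T-Rex cells expressing hGluN1a with GluN2A, 2B, 2C or 2D, plated at 20,000 cells/well and induced 24 h before the assay in the presence of ketamine. Cells loaded 1 h at room temperature with Calcium 5 dye, pH 7.4 HEPES buffer. Compound added 5 min, then glutamate (~EC80) plus 10 µM glycine for 5 min; FLIPR fluorescence normalized to control wells. Three independent runs in duplicate (two for some).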"}, "[6]": {"assay": "Cmax in Sprague-Dawley rat at 1000 mg/kg, po administered via gavage after 24 hrs using HPMC formulation by LC-MS/MS analysis", "type": "ADME, organism-based", "parameters": "route oral, dose 1000 mg/kg, time 24 hrs", "details": "in vivo", "outline": "(§4)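 Single oral gavage dose to male Sprague Dawley rats, 3 per dose level. Vehicles were a standard suspension in 5% HPMC (125, 250, 500 or 1000 mg/kg) or a nanosuspension (API:polymer 4:1), with stock diluted in vehicle on the day of dosing (100, 250 or 500 mg/kg). Blood was sampled at time points from 0.5 to 24 h.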"}, "[7]": {"assay": "as §2, with “250” for “125”", "type": "ADME, organism-based"}, "Cytochrome P450 3A4 [8]": {"target": "T1, Cytochrome P450 3A4 (Homo sapiens, UniProt P08684)", "T1 sequence (P08684 whole entry)": "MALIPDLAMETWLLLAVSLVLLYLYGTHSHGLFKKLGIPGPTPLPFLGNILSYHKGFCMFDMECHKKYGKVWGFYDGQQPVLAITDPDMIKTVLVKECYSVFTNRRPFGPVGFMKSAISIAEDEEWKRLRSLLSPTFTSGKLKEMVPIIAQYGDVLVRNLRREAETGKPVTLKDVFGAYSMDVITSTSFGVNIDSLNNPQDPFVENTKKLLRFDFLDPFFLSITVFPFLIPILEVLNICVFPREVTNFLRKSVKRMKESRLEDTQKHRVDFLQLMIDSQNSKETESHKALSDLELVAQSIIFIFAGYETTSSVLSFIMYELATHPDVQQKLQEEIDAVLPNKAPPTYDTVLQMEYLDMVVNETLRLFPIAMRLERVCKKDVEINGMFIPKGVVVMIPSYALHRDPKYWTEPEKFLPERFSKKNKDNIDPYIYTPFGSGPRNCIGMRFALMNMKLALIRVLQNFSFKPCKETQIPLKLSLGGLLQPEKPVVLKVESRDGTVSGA", "assay": "Inhibition of CYP3A4 in human liver microsomes using testosterone as substrate measured after 15 mins by LC-MS/MS analysis", "type": "ADME", "outline": "as §1"}, "Cytochrome P450 3A4 [9]": {"target": "T1, Cytochrome P450 3A4", "assay": "Time-dependent inhibition of CYP3A4 in human liver microsomes at 10 uM using testosterone as substrate by LC-MS/MS analysis", "type": "ADME", "outline": "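CYP3A4 time-dependent inhibition in human liver microsomes. The compound (0.4 to 10 μM) was tested with and without 30 min preincubation. IC50 was taken from percent activity remaining versus vehicle, averaged over two independent experiments. A >2-fold IC50 shift after preincubation was the threshold for time-dependent inhibition.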"}, "[10]": {"assay": "Tmax in Sprague-Dawley rat at 125 mg/kg, po administered via gavage after 24 hrs using HPMC formulation by LC-MS/MS analysis", "type": "ADME, organism-based", "details": "in vivo", "outline": "as §3"}, "[11]": {"assay": "Oral bioavailability in dog at 0.5 mg/kg by LC-MS/MS analysis", "type": "ADME, organism-based, Canis lupus familiaris", "details": "in vivo"}, "Cytochrome P450 3A4 [12]": {"target": "T1, Cytochrome P450 3A4", "assay": "Inhibition of CYP3A4 in human liver microsomes using midazolam as substrate measured after 15 mins by LC-MS/MS analysis", "type": "ADME", "outline": "as §1"}, "[13]": {"assay": "AUC (0 to 24 hrs) in Sprague-Dawley rat at 1000 mg/kg, po administered via gavage after 24 hrs using HPMC formulation by LC-MS/MS analysis", "type": "ADME, organism-based", "parameters": "route oral, dose 1000 mg/kg, time <=24", "details": "in vivo"}, "[14]": {"assay": "Clearance in monkey at 0.1 mg/kg, iv by LC-MS/MS analysis", "type": "ADME, organism-based, Macaca mulatta", "details": "rhesus monkey, in vivo"}, "[15]": {"assay": "Cmax in Sprague-Dawley rat at 2.5 mg/kg, po by LC-MS/MS analysis", "type": "ADME, organism-based", "parameters": "route oral, dose 2.5 mg/kg", "details": "in vivo", "outline": "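Rat PK with IV and PO dosing, n=3. The usual doses were 0.5 mg/kg IV and 2.5 mg/kg PO in 20% HP-β-CD. One compound was instead given at 0.1 mg/kg IV and 0.5 mg/kg PO.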"}, "[16]": {"assay": "Protein binding in rat plasma assessed as unbound fraction at 0.5 uM after 6 hrs by equilibrium dialysis method", "type": "ADME, cell-free"}, "[17]": {"assay": "Tmax in Sprague-Dawley rat at 100 mg/kg, po administered via gavage after 24 hrs using nanosuspension formulation by LC-MS/MS analysis", "type": "ADME, organism-based", "details": "in vivo", "outline": "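Single oral gavage of a nanosuspension (API:polymer 4:1), diluted with vehicle on the dosing day, at 100, 250 or 500 mg/kg to male Sprague Dawley rats, 3 per dose. Plasma was sampled from 0.5 to 24 h.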"}, "[18]": {"assay": "Oral bioavailability in Sprague-Dawley rat at 2.5 mg/kg by LC-MS/MS analysis", "type": "ADME, organism-based", "details": "in vivo"}, "[19]": {"assay": "Tmax in Sprague-Dawley rat at 250 mg/kg, po administered via gavage after 24 hrs using HPMC formulation by LC-MS/MS analysis", "type": "ADME, organism-based", "details": "in vivo", "outline": "as §3"}, "[20]": {"target": "Voltage-gated inwardly rectifying potassium channel KCNH2 (Homo sapiens, UniProt Q12809)", "sequence (Q12809 whole entry)": "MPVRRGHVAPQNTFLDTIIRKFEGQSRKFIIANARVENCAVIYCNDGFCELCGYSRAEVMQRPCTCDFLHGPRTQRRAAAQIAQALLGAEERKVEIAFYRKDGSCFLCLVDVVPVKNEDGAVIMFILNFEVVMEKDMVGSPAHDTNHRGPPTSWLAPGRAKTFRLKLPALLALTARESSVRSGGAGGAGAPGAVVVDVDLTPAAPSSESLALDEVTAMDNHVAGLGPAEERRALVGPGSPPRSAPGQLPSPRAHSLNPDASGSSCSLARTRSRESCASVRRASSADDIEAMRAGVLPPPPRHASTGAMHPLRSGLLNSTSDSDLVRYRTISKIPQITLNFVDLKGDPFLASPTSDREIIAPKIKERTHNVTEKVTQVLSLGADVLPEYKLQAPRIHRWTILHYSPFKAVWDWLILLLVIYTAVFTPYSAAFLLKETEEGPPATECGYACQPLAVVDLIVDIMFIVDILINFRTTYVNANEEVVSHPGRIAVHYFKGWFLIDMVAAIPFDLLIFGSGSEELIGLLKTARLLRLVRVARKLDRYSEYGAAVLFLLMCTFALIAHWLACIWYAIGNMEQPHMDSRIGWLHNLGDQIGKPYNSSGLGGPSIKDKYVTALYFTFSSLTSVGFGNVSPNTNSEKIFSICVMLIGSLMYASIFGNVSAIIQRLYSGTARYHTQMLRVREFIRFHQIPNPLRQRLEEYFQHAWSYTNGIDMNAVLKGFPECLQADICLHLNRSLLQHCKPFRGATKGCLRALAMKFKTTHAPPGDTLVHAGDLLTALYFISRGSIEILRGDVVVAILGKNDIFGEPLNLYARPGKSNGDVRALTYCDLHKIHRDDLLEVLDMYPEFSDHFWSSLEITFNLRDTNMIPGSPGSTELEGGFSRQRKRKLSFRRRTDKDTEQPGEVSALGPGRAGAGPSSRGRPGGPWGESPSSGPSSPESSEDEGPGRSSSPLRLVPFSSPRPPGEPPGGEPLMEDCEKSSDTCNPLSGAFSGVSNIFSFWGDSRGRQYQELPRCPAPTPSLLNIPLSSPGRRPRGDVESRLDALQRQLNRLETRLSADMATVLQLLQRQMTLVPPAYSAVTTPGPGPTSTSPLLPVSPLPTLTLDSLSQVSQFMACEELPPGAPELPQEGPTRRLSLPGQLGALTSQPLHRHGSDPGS", "assay": "Inhibition of human ERG expressed in CHO cells measured after 5 mins by Qpatch method", "type": "cell-based", "outline": "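CHO cells stably expressing hERG, whole-cell QPatch. Vehicle applied 5 min, then 0.3, 3.0, 10 and 30 µM in rising order, each concentration applied twice. Current measured after 5 min as the average of 3 voltage pulses; block taken relative to vehicle pretreatment, mean ± SEM.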"}, "[21]": {"assay": "AUC (infinity) in monkey at 0.5 mg/kg, po by LC-MS/MS analysis", "type": "ADME, organism-based, Macaca mulatta", "parameters": "route oral, time infinity, dose 0.5 mg/kg", "details": "rhesus monkey, in vivo"}, "[22]": {"assay": "AUC (0 to 24 hrs) in Sprague-Dawley rat at 250 mg/kg, po administered via gavage after 24 hrs using HPMC formulation by LC-MS/MS analysis", "type": "ADME, organism-based", "parameters": "route oral, dose 250 mg/kg, time <=24", "details": "in vivo", "outline": "as §4"}, "[23]": {"assay": "Cmax in monkey at 0.5 mg/kg, po by LC-MS/MS analysis", "type": "ADME, organism-based, Macaca mulatta", "parameters": "route oral, dose 0.5 mg/kg", "details": "rhesus monkey, in vivo"}, "[24]": {"assay": "Intrinsic clearance in cynomolgus monkey liver microsomes at 1 uM after 5 to 60 mins in presence of NADPH by LC-MS/MS analysis", "type": "ADME, Macaca fascicularis, Microsome", "details": "time 5-60 min, read-out: CLH"}, "[25]": {"assay": "Solubility of compound in simulated gastric fluid at pH 1.2 measured after 3 days", "type": "physicochemical", "details": "time 3 day", "outline": "(§5)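 Solubility in aqueous buffer at pH 2 and pH 7, and in simulated gastric and intestinal fluids.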"}, "[26]": {"assay": "AUC (0 to 24 hrs) in Sprague-Dawley rat at 100 mg/kg, po administered via gavage after 24 hrs using nanosuspension formulation by LC-MS/MS analysis", "type": "ADME, organism-based", "parameters": "route oral, dose 100 mg/kg, time <=24", "details": "in vivo", "outline": "as §4"}, "[27]": {"assay": "Solubility of compound in phosphate buffer at pH 2 measured after 3 days", "type": "physicochemical", "details": "time 3 day", "outline": "as §5"}, "[28]": {"assay": "Intrinsic clearance in dog liver microsomes at 1 uM after 5 to 60 mins in presence of NADPH by LC-MS/MS analysis", "type": "ADME, Canis lupus familiaris, Microsome", "details": "time 5-60 min, read-out: CLH"}},
  "data": [
    {"compound": "Cn1c(=O)n(CC(=O)N2CCC2)c2cc(-c3ccc(C(F)(F)F)s3)cnc21", "values": [
      {"measurement": "IC50", "setting": "Cytochrome P450 2C9", "result": "> 50", "unit": "µM"},
      {"measurement": "clearance", "setting": "[1]", "result": 54, "unit": "mL/min/kg"},
      {"measurement": "Ratio", "setting": "[2]", "result": 6},
      {"measurement": "Tmax", "setting": "[3]", "result": 1, "unit": "h"},
      {"measurement": "Tmax", "setting": "[4]", "result": 0.3, "unit": "h"},
      {"measurement": "IC50", "setting": "[5]", "result": "> 10", "unit": "µM"},
      {"measurement": "Cmax", "setting": "[6]", "result": 7010, "unit": "ng/mL"},
      {"measurement": "Ratio", "setting": "[7]", "result": 8},
      {"measurement": "IC50", "setting": "Cytochrome P450 3A4 [8]", "result": "> 50", "unit": "µM"},
      {"measurement": "TDI", "setting": "Cytochrome P450 3A4 [9]", "result": "Not Active"},
      {"measurement": "Tmax", "setting": "[10]", "result": 2.7, "unit": "h"},
      {"measurement": "bioavailability", "setting": "[11]", "result": 43, "unit": "%"},
      {"measurement": "IC50", "setting": "Cytochrome P450 3A4 [12]", "result": "> 50", "unit": "µM"},
      {"measurement": "AUC(0-t)", "setting": "[13]", "result": 22300, "unit": "ng·h/mL"},
      {"measurement": "clearance", "setting": "[14]", "result": 9, "unit": "mL/min/kg"},
      {"measurement": "Cmax", "setting": "[15]", "result": 479, "unit": "ng/mL"},
      {"measurement": "fraction unbound at 6 h, 0.5 µM", "setting": "[16]", "result": 0.053},
      {"measurement": "Tmax", "setting": "[17]", "result": 2.7, "unit": "h"},
      {"measurement": "bioavailability", "setting": "[18]", "result": 132, "unit": "%"},
      {"measurement": "Tmax", "setting": "[19]", "result": 2.7, "unit": "h"},
      {"measurement": "IC50", "setting": "[20]", "result": "> 30", "unit": "µM"},
      {"measurement": "AUC(0-inf)", "setting": "[21]", "result": 385, "unit": "ng·h/mL"},
      {"measurement": "AUC(0-t)", "setting": "[22]", "result": 19700, "unit": "ng·h/mL"},
      {"measurement": "Cmax", "setting": "[23]", "result": 167, "unit": "ng/mL"},
      {"measurement": "microsomal CLint at 1 µM", "setting": "[24]", "result": 16.6, "unit": "µL/min/mg"},
      {"measurement": "solubility at 72 h", "setting": "[25]", "result": 4.4, "unit": "µM"},
      {"measurement": "AUC(0-t)", "setting": "[26]", "result": 51900, "unit": "ng·h/mL"},
      {"measurement": "solubility at 72 h", "setting": "[27]", "result": "< 4", "unit": "µM"},
      {"measurement": "microsomal CLint at 1 µM", "setting": "[28]", "result": 14.7, "unit": "µL/min/mg"}
    ]}
  ]
}
